What all share (assay type): functional
In experiment [1] the test system is Mus musculus. Nature of the experiment: Compound was evaluated for the hypolipidemic activity in CF1 male mice at a dose of 20 mg/kg per day intraperitoneally for serum cholesterol at 16th day. The conditions noted are these: route intraperitoneal. The gist of the method:
(§1)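 CF1 male mice (~30 g) were dosed ip daily. Tail-vein blood was collected on day 9 and day 16 between 8:00 and 9:30 a.m. Serum cholesterol was measured by modified Liebermann–Burchard on duplicate 25-µL samples. Triglyceride was measured on day 16 in a separate group, duplicate 50-µL samples. Values are % control, mean ± SD, N = 6; Student's t test.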

Experiment [2] deals with Mus musculus. Nature of the experiment: Hypolipidemic activity in CF1 male mice at a dose of 20 mg/kg per day, serum cholesterol measured on the 9th day. Put shortly:
(§2)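 CF1 male mice (~30 g) were given 20 mg/kg per day ip at 11:00 a.m.; N = 6 per group. Tail-vein serum was collected in nonheparinized microcapillaries. Cholesterol was measured on days 9 and 16 by modified Liebermann–Burchard on duplicate 25 µL samples. Triglyceride was measured on day 16 in a separate group, duplicate 50 µL. Values are % control ± SD; Student's t test.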

Experiment [3] deals with Mus musculus. Nature of the experiment: Compound was evaluated for the hypolipidemic activity in CF1 male mice at a dose of 20 mg/kg per day intraperitoneally for serum triglyceride at 16th day. Particulars: route intraperitoneal. Put shortly:
as §1

For experiment [4], the system named is Mus musculus. Nature of the experiment: Hypolipidemic activity in CF1 male mice at a dose of 20 mg/kg per day, serum cholesterol measured on the 16th day. The gist of the method: as §2
Experiment [5] deals with Mus musculus. Briefly: Hypolipidemic activity in CF1 male mice at a dose of 20 mg/kg per day, serum triglyceride measured on the 16th day. Put shortly: as §2
Experiment [6] has as its system Mus musculus. Briefly: Compound was evaluated for the hypolipidemic activity in CF1 male mice at a dose of 20 mg/kg per day intraperitoneally of serum cholesterol at 9th day. Particulars: route intraperitoneal; in the assay text read “150 mg/kg” for “20 mg/kg”. Put shortly: as §1

Structures are written as SMILES.

Take `O=C(O)c1ccc(C2C(=O)c3ccccc3C2=O)cc1`: the Control in the experiment with Mus musculus [1] is 78%; with Mus musculus [3], 95%. Besides, the “Serum cholesterol, % of control” value with Mus musculus [2] is given as 95%.

Turning to `O=C1c2ccccc2C(=O)C1c1ccc2ccccc2c1`, the entries for the “Serum cholesterol, % of control” value in the experiment on Mus musculus [4] and in the experiment on Mus musculus [2] were 66% and 72%, respectively. Further, the “Serum triglyceride, % of control” value with Mus musculus [5] was 66%.

As for `O=C1CC(=O)c2ccccc21`, the “Serum cholesterol, % of control” value came out at 60% in the experiment with Mus musculus [4] and 74% in the experiment with Mus musculus [2]. Further, the “Serum triglyceride, % of control” value with Mus musculus [5] is 79%.

With `CCOc1ccc(C2C(=O)c3ccccc3C2=O)cc1`, the entries for the “Serum cholesterol, % of control” value in the experiment on Mus musculus [4] and in the experiment with Mus musculus [2] were 59% and 66%, respectively. In addition, the “Serum triglyceride, % of control” value with Mus musculus [5] came out at 81%.

On to `O=C1c2ccccc2C(=O)C1c1c(Cl)cccc1Cl`, for which the “Serum cholesterol, % of control” value was 68% in the experiment on Mus musculus [4] and 71% in the experiment on Mus musculus [2]. Besides, in the experiment with Mus musculus [5], the “Serum triglyceride, % of control” value is given as 61%.

For `CCC1C(=O)c2ccccc2C1=O`, the “Serum cholesterol, % of control” value in the experiment on Mus musculus [4] was determined as 60%; in the experiment on Mus musculus [2], 63%. For the same molecule, the “Serum triglyceride, % of control” value in the experiment with Mus musculus [5] stood at 63%.

For `CC1C(=O)c2ccccc2C1=O`, the “Serum cholesterol, % of control” value was 58% in the experiment with Mus musculus [4] and 74% in the experiment on Mus musculus [2]. For the same molecule, the “Serum triglyceride, % of control” value in the experiment on Mus musculus [5] amounted to 61%.

On to `O=C1c2ccccc2C(=O)C1c1ccc(Cl)cc1Cl`, for which the “Serum cholesterol, % of control” value in the experiment on Mus musculus [4] worked out at 73%; with Mus musculus [2] it was 89%. Besides, in the experiment on Mus musculus [5], the “Serum triglyceride, % of control” value is 87%.

Take `CCCCCC1C(=O)c2ccccc2C1=O`: the “Serum cholesterol, % of control” value was 64% with Mus musculus [4] and 65% in the experiment with Mus musculus [2]. Moreover, in the experiment on Mus musculus [5], the “Serum triglyceride, % of control” value stood at 70%.

In the case of `O=C1c2ccccc2C(=O)C1c1ccc(Cl)c(Cl)c1`, the “Serum cholesterol, % of control” value in the experiment on Mus musculus [4] was 84%; in the experiment with Mus musculus [2] it was 93%. For the same molecule, the “Serum triglyceride, % of control” value with Mus musculus [5] is given as 89%.

Turning to `Cc1ccc(C2C(=O)c3ccccc3C2=O)c(C)c1`, the “Serum cholesterol, % of control” value in the experiment on Mus musculus [4] turned out to be 54%; in the experiment with Mus musculus [2], 61%. In addition, the “Serum triglyceride, % of control” value with Mus musculus [5] amounted to 58%.

With `COc1cccc(C2C(=O)c3ccccc3C2=O)c1`, the “Serum cholesterol, % of control” value with Mus musculus [4] was 67%; with Mus musculus [2], 75%. For the same molecule, the “Serum triglyceride, % of control” value in the experiment with Mus musculus [5] came to 55%.

For the molecule `O=C(O)c1ccccc1C1C(=O)c2ccccc2C1=O`, the Control stood at 78% in the experiment on Mus musculus [1] and 52% in the experiment with Mus musculus [3]. For the same molecule, in the experiment on Mus musculus [2], the “Serum cholesterol, % of control” value is recorded as 79%.

For the molecule `CCCCC1C(=O)c2ccccc2C1=O`, the entries for the “Serum cholesterol, % of control” value in the experiment on Mus musculus [4] and in the experiment with Mus musculus [2] were 58% and 74%, respectively. Besides, the “Serum triglyceride, % of control” value with Mus musculus [5] came to 63%.

As for `O=C1c2ccccc2C(=O)C1c1ccc(-c2ccccc2)cc1`, the “Serum cholesterol, % of control” value in the experiment with Mus musculus [4] is on record as 64%; in the experiment on Mus musculus [2], 78%. For the same molecule, the “Serum triglyceride, % of control” value in the experiment with Mus musculus [5] worked out at 63%.

Regarding `CCCC1C(=O)c2ccccc2C1=O`, the results for the “Serum cholesterol, % of control” value in the experiment with Mus musculus [4] and in the experiment with Mus musculus [2] were 66% and 68%, respectively. The “Serum triglyceride, % of control” value in the experiment on Mus musculus [5] came to 52%.

As to `Cc1ccccc1C1C(=O)c2ccccc2C1=O`, the “Serum cholesterol, % of control” value with Mus musculus [4] is reported as 69%; in the experiment with Mus musculus [2], 73%. The “Serum triglyceride, % of control” value in the experiment with Mus musculus [5] is on record as 49%.

Consider `COc1ccc(C2C(=O)c3ccccc3C2=O)c(OC)c1`, for which the “Serum cholesterol, % of control” value in the experiment on Mus musculus [4] came to 74%; in the experiment on Mus musculus [2] it was 89%. Moreover, the “Serum triglyceride, % of control” value in the experiment with Mus musculus [5] turned out to be 87%.

Turning to `O=C1c2ccccc2C(=O)C1c1cccc(Cl)c1`, the “Serum cholesterol, % of control” value in the experiment with Mus musculus [4] was determined as 60%; in the experiment on Mus musculus [2], 70%. Also, in the experiment with Mus musculus [5], the “Serum triglyceride, % of control” value is on record as 70%.

For `O=C1c2ccccc2C(=O)C1c1ccccc1Cl`, the “Serum cholesterol, % of control” value in the experiment with Mus musculus [4] is 56%; in the experiment on Mus musculus [2] it was 75%. For the same molecule, in the experiment with Mus musculus [5], the “Serum triglyceride, % of control” value amounted to 55%.

With `COc1ccc(C2C(=O)c3ccccc3C2=O)cc1OC`, the “Serum cholesterol, % of control” value in the experiment on Mus musculus [4] is 69%; in the experiment on Mus musculus [2], 75%. Further, in the experiment with Mus musculus [5], the “Serum triglyceride, % of control” value is on record as 66%.

Turning to `Cc1ccc(C2C(=O)c3ccccc3C2=O)cc1`, the “Serum cholesterol, % of control” value in the experiment with Mus musculus [4] is on record as 65%; in the experiment on Mus musculus [2], 68%. Further, the “Serum triglyceride, % of control” value in the experiment with Mus musculus [5] is given as 42%.

In the case of `Cc1cccc(C2C(=O)c3ccccc3C2=O)c1`, the “Serum cholesterol, % of control” value in the experiment on Mus musculus [4] came out at 71%; with Mus musculus [2], 75%. The “Serum triglyceride, % of control” value in the experiment on Mus musculus [5] is listed as 51%.

As to `COc1ccccc1C1C(=O)c2ccccc2C1=O`, the “Serum cholesterol, % of control” value in the experiment on Mus musculus [4] worked out at 72%; with Mus musculus [2], 79%. The “Serum triglyceride, % of control” value in the experiment with Mus musculus [5] is recorded as 48%.

Consider `O=C1c2ccccc2C(=O)C1c1ccc(Br)cc1` [BROMINDIONE], for which the “Serum cholesterol, % of control” value in the experiment on Mus musculus [4] was 56%; with Mus musculus [2], 72%. Besides, in the experiment on Mus musculus [5], the “Serum triglyceride, % of control” value is reported as 66%.

In the case of `CCOC(=O)C(C)(C)Oc1ccc(Cl)cc1` [CLOFIBRATE], the “Serum cholesterol, % of control” value in the experiment on Mus musculus [4] is given as 87%. Moreover, the “Serum triglyceride, % of control” value in the experiment on Mus musculus [5] stood at 75%. Also, the Control with Mus musculus [6] amounted to 88%.

On to `O=C1c2ccccc2C(=O)C1c1ccc(Cl)cc1` [CLORINDIONE], for which the “Serum cholesterol, % of control” value is 63% in the experiment with Mus musculus [4] and 64% in the experiment with Mus musculus [2]. The “Serum triglyceride, % of control” value in the experiment with Mus musculus [5] is 47%.

With `O=C1c2ccccc2C(=O)C1c1ccccc1` [PHENINDIONE], the “Serum cholesterol, % of control” value in the experiment with Mus musculus [4] is 60%; with Mus musculus [2], 64%. For the same molecule, in the experiment with Mus musculus [5], the “Serum triglyceride, % of control” value was found to be 60%.

(Values after ChEMBL document CHEMBL1123129, “Hypolipidemic activity of indan-1,3-dione derivatives in rodents” (J Med Chem, 1985).)
